CHO parental Ca = ATP-evoked calcium signal inhibitors, parental CHO, primary screen, counter-screen for OX1R antagonist project, cell-based, fluorescence, Fluo-8 calcium dye. parental CHO-K1, ATP-induced calcium, Fluo-8 fluorescence. inhibition, % at 5.6 µM. 330,000 tested, 0.63% active. AID 463079, 2010;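 active means inhibition above that plate's mean sample inhibition plus 3 SD, cut at about 26% in these data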;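 further: 0% = ATP-challenged DMSO wells and 100% = DMSO wells without ATP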
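Test system: untransfected parental CHO cell line; also added: ATP stimulus; dosing: 5.6 µM, single dose; signal: calcium-sensitive Fluo-8 fluorescence; measure: percent inhibition of ATP-evoked calcium rise, normalized to controls; benchmarks: low control ATP plus DMSO, high control DMSO only; replication: one well per compound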
M1 ag parental = counter-screen for M1 agonists: effect in parental CHO-K1 cells; Fluo-8 calcium fluorescence; scaled to maximal ATP response, vehicle zero; activation, % at 3 µM; 360,000 tested, 0.48% active; AID 602248, 2012; in the data active means activation above about 15%;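 further: untransfected CHO-K1 host cells lacking M1 receptor as counterscreen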
M1 PAM parental = nonselective calcium activators in parental CHO-K1 cells, primary screen, counter-screen for M1 PAM project, cell-based, Fluo-8 calcium fluorescence, full deck, 1536-well; ATP EC20; 0% at ATP EC20, 100% at ATP max; activation, % at 3 µM; 360,000 tested, 0.02% active;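 active means activation above the run cutoff, the mean activation of all test compounds plus 3 SD, cut at about 40% in these data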;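 further: peak over basal fluorescence ratio in a 140 s read after ATP addition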
CHO-K1 Ca antag = nonselective inhibitor or artifact in parental CHO-K1 cells; inhibition, % at 3 µM; AID 602250; 360,000 tested, 0.6% active; ATP-induced calcium, Fluo-8 fluorescence;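 active means inhibition above a per-plate cutoff, the plate's mean sample inhibition plus 3 SD, cut at about 24% in these data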;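 further: 0% = DMSO plus EC80 ATP and 100% = DMSO alone without ATP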
OX1R antag-1 = OX1R (HCRTR1) antagonists, primary screen, fluorescence, CHO/OX1R cells, Fluo-8 calcium, orexin A; Fluo-8 calcium fluorescence; Orexin/Hypocretin receptor type 1 (Homo sapiens), O43613; AID 434989, 2010; inhibition, % at 5 µM; 330,000 tested, 0.43% active;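 active means inhibition above its plate's threshold, mean inhibition of all tested compounds on the plate plus 3 SD, cut at about 37% in these data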;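 further: 0% = orexin A challenge wells and 100% = SB-334867-A antagonist wells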
Target sequence (O43613 whole entry, looked up): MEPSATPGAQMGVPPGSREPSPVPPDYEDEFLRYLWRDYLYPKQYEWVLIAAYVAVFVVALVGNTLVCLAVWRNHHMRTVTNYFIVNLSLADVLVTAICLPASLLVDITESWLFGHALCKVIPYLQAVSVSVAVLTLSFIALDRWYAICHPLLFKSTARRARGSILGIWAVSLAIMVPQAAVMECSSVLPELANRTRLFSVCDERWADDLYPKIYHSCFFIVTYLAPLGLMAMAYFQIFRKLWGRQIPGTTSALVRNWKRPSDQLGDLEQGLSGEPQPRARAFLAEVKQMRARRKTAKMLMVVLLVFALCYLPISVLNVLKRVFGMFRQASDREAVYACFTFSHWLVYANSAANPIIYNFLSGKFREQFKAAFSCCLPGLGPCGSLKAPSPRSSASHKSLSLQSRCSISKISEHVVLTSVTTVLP
OX1R antag-2 = antagonists of human orexin 1 receptor (OX1R); Orexin/Hypocretin receptor type 1 (Homo sapiens), O43613; OX1R-expressing cells, FRET antagonist read-out; inhibition, % at 6.6 µM; 330,000 tested, 1.8% active; in the data active means inhibition mostly above about 38%, no sharp cut-off; inactive means mostly below about 40%;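 further: 0% = agonist challenge alone and 100% = reference antagonist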
An asterisk follows results filed as active; x = no result shown. Only some compounds are listed: those with a hit (about 2.9% of all), similar ones and a draw of the others.

SMILES	CHO parental Ca	M1 ag parental	M1 PAM parental	CHO-K1 Ca antag	OX1R antag-1	OX1R antag-2
COCOc1ccc(C2CC(=O)c3c(OCOC)cc(OCOC)cc3O2)cc1 (centres undefined)	-12	3	-5	-5	-22	12
CC(Oc1ccc(Br)cc1)C(=O)Nc1ccc(S(=O)(=O)NC2=NCCCCC2)cc1 (centres undefined)	x	23*	-12	-4	x	x
C(=NOCCc1ccccc1)c1ccccn1	x	0	7	-5	x	x
C=C1CC(C(=O)N/N=C/c2ccccc2)C1	0	5	23	1	1	8
Cc1cc(NC(=O)CCC(=O)N(CC(=O)NC2CCCC2)c2cccc(F)c2)no1	-21	1	24	-11	-10	8
CC(=O)Nc1ccc(NC(=O)C(=O)NCC(c2ccco2)N2CCc3ccccc32)cc1 (centres undefined)	-20	0	4	6	-30	14
COc1ccc(C2(c3ccc(OC)cc3)NC(=O)N(CC(=O)Nc3ccccc3)C2=O)cc1	3	15*	14	-6	-5	2
O=C(Nc1cccnc1)c1ccc([N+](=O)[O-])cc1Cl	-6	1	8	-7	-18	56*
CC(C)CNC(=S)N1CCC(c2nc(-c3ccc(F)cc3)no2)CC1	48*	12	-10	15	19	21
O=C(Cn1nc(C(=O)O)c2ccccc2c1=O)Nc1cccc(S(=O)(=O)N2CCCCCC2)c1	32*	-1	13	-7	43*	32
CCOC(=O)C1(C)CCCN1C(=O)c1ccc(F)c(Cl)c1 (centres undefined)	x	0	-8	0	x	x
Cc1cc(C(=O)Nc2cccc(C)c2C)c2ccccc2n1	-14	1	-4	-6	-26	12
CCc1ccc(Nc2cc(=O)n(C3CCCCC3)c(=O)[nH]2)cc1	-8	19*	3	3	8	-2
O=C(CSc1nnc2ccc(-c3ccccn3)nn12)Nc1ccc(F)cc1F	-5	0	7	-1	1	22
O=S(=O)(c1ccc(F)cc1)N1CCN(C(=S)NCC2CCCO2)CC1 (centres undefined)	-1	2	-1	1	-14	16
O=C(CN1C(=O)NC2(CCc3ccccc32)C1=O)NCc1ccc(F)cc1 (centres undefined)	x	0	-14	-4	x	x
Cc1cccc(OC(=O)Cn2c(C(F)(F)F)nc3ccccc32)c1	-8	1	10	-5	-15	13
CCCCCC(=O)N1C[C@H](O)[C@@H](n2cc(COC(=O)c3ccccc3)nn2)C[C@@H]1c1ccc(Cl)cc1	x	1	-12	3	x	x
Cc1noc(C)c1COc1ccc(C(=O)OCC(N)=O)cc1	-4	0	-16	27*	-13	8
CC1(C)Cc2cccc(OCC(=O)OCc3nnc(-c4ccc([N+](=O)[O-])cc4)o3)c2O1	-2	1	17	-17	-7	50*
COc1ccc2nc(C)cc(SCC(NC(C)=O)C(=O)OC(C)C)c2c1 (centres undefined)	-20	1	-25	26*	-26	9
Cc1nc2c(nnn2Cc2ccccc2)c(=O)[nH]1	5	0	-13	25*	-22	9
O=C(NC(=S)NCc1cccnc1)c1ccc([N+](=O)[O-])cc1	-11	0	6	2	-17	75*
CCOCCCN(C(=O)CNC(=O)c1ccco1)C(C(=O)NC1CCCC1)c1ccccc1C (centres undefined)	-11	2	5	44*	-7	19
Cc1cc2sc3ccccc3c(=O)c2c(C)c1O	2	0	-16	2	-1	69*
O=C(Nc1ccccc1N1CCN(C(=O)c2ccccc2)CC1)c1cc(Br)ccc1Cl	-19	0	-8	26*	-18	14
O=C(OCc1ccccc1)N1Cc2ccnnc2CC1c1ccccc1Br (centres undefined)	x	0	0	32*	x	x
